Activity calls are given as the source filed them. No cut-off for these calls is given here.
Tests used:
[1] = Cytotoxicity against macrophage-differentiated human THP1 cells assessed as reduction in cell viability incubated for 72 hrs by MTT assay; format: cell-based; details: macrophage-differentiated THP-1 cells
In short: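 THP-1 cells (3×10^4 per well) were differentiated with PMA (20 ng/mL, 48 h), then kept 24 h in fresh RPMI-1640 with 10% hiFBS. They were exposed to increasing compound concentrations for 72 h at 37 °C, then read by MTT reduction. CC50 is the 50% reduction versus untreated controls. Three independent experiments in triplicate.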

[2] = Cytotoxicity against human MRC5 cells assessed as reduction in cell viability incubated for 72 hrs by MTT assay; format: cell-based
In short: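 MRC5-SV2 (SV40-transformed human lung fibroblasts) were grown in DMEM with 10% hiFBS at 37 °C, 5% CO₂. Cells were exposed to increasing compound concentrations for 72 h at 37 °C, followed by MTT reduction. CC50 is the concentration reducing proliferation by 50% versus untreated cells. Three independent experiments in triplicate.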

Leishmania donovani [3] = test: Antileishmanial activity against Leishmania donovani MHOM/ET/67/HU3 amastigotes harboring luciferase reporter gene infected in macrophage-differentiated human THP1 cells incubated for 72 hrs by luminescence based assay; format: functional, organism-based; details: MHOM/ET/67/HU3, THP-1, 72 h
In short: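 THP-1 cells were differentiated with PMA (20 ng/mL, 48 h), then kept 24 h in fresh medium. They were infected 24 h at 35 °C with stationary luciferase-expressing promastigotes at a macrophage:parasite ratio of 1:10, and free parasites were washed off. Compounds were added at 0.62–40 μM for 72 h at 37 °C. Cells were lysed with 0.1% Triton X-100 and luminescence read. EC50 from three independent experiments in triplicate.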

[4] = Selectivity index, ratio of CC50 for macrophage-differentiated human THP1 cells to EC50 for Leishmania donovani MHOM/ET/67/HU3 amastigotes harboring luciferase reporter gene infected in macrophage-differentiated human THP1 cells; format: toxicity; details: macrophage-differentiated THP-1 cells, read-out: Ratio CC50/EC50
In short: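 CC50 came from PMA-differentiated THP-1 cells exposed to compound for 72 h at 37 °C and read by MTT reduction (three independent experiments, triplicate). This was divided by the EC50 against intracellular amastigotes, measured by luciferase luminescence after 72 h of treatment.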

Leishmania donovani [5] = test: Antileishmanial activity against Leishmania donovani promastigotes incubated for 72 hrs by MTT assay; format: functional, organism-based
In short: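 Promastigote proliferation was followed for 72 h in the presence of compound, then read by MTT reduction. EC50 is the concentration giving 50% inhibition of proliferation, from three independent experiments.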

Leishmania donovani [6] = test: Antileishmanial activity against Leishmania donovani promastigotes harboring 3-Luc gene assessed as decrease in intracellular ATP level using DMNEP-D-luciferin as substrate at 5 to 50 uM measured for 10 mins by luminescence based assay; format: functional, organism-based
In short: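 3-Luc promastigotes at 20×10^6 cells/mL in serum-free, phenol-red-free RPMI 1640 containing 50 µM DMNPE-D-luciferin. Once luminescence was stable, compound (5–50 µM) was added and luminescence of the live parasites followed in real time. Expressed as percent of untreated parasites. Parasites given 1.5 µM 1,4-naphthoquinone served as control.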

Leishmania donovani [7] = test: Induction of plasma membrane permeabilization in Leishmania donovani promastigotes by sytox green-based fluorescence assay; format: functional, organism-based
In short: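 Promastigotes at 20×10^6/mL in serum-free, phenol-red-free RPMI 1640 containing 1 µM SYTOX green received compound (10–50 µM tested). Fluorescence increase (ex 485/em 520 nm) was followed in real time. Triton X-100 (0.1% final) was then added to give full permeabilization, taken as 100%.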

Leishmania donovani [8] = test: Induction of mitochondrial membrane depolarization in Leishmania donovani promastigotes at 30 uM incubated for 4 hrs by Rhodamine 123 dye-based flow cytometric assay; format: functional, organism-based
In short: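 Promastigotes at 20×10^6 cells/mL in serum-free, phenol-red-free RPMI 1640 were incubated with compound for 4 h. Rh123 (0.5 µg/mL) was added for 10 min, unbound probe was washed off, and intracellular accumulation was read by flow cytometry (ex 488/em 520 nm). Parasites given 10 mM KCN served as the dysfunctional-mitochondrion control.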

Leishmania donovani [9] = test: Antileishmanial activity against Leishmania donovani promastigotes harboring 3-Luc gene assessed as decrease in intracellular ATP level at 5 to 50 uM using DMNEP-D-luciferin as substrate pretreated for 4 hrs followed by substrate addition measured for 10 mins by luminescence based assay; format: functional, organism-based
In short: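 3-Luc promastigotes, which express cytoplasmic luciferase, at 20×10^6 cells/mL in serum-free, phenol-red-free RPMI 1640, incubated with 5, 10, 20, 30, 40 or 50 µM compound for 4 h at 26 °C. DMNPE-D-luciferin then added to 50 µM final, and luminescence recorded for 10 min. Values given as percent of untreated parasites. 1.5 µM 1,4-naphthoquinone used as respiratory-chain-inhibited control.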

Leishmania donovani [10] = test: Antileishmanial activity against Leishmania donovani promastigotes incubated for 4 hrs by MTT assay; format: functional, organism-based
In short: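 L. donovani promastigotes at 20×10^6 cells/mL in RPMI 1640 without serum or phenol red were exposed to compound for 4 h at 26 °C. MTT was then added (0.5 mg/mL final) for 2 h, and formazan was solubilized with 0.5% SDS final. A595 was read. IC50 is the concentration inhibiting MTT reduction by 50%. Run in triplicate, repeated at least twice.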

Leishmania donovani [11] = test: Induction of mitochondrial membrane depolarization in Leishmania donovani promastigotes assessed as swelling of mitochondrial cristae at EC70 incubated for 12 hrs by transmission electron microscopic method; format: functional, organism-based
Leishmania donovani [12] = test: Induction of plasma membrane permeabilization in Leishmania donovani promastigotes assessed as formation of blebbings in plasma membrane at EC70 incubated for 12 hrs by transmission electron microscopic method; format: functional, organism-based

Structure (SMILES)	CC50 at 72 h [1] [µM]	CC50 at 72 h [2] [µM]	EC50 (Leishmania donovani [3]) [µM]	selectivity ratio [4]	EC50 (Leishmania donovani [5]) [µM]	Activity (Leishmania donovani [6])	Activity (Leishmania donovani [7])	Activity (Leishmania donovani [8])	Activity (Leishmania donovani [9])	IC50 (Leishmania donovani [10]) [µM]	Activity (Leishmania donovani [11])	Activity (Leishmania donovani [12])
C[C@@H]1[C@H](O)[C@@H](C)/C=C/C=C/C=C/C=C/C=C/C=C/C=C/[C@H](O[C@@H]2O[C@H](C)[C@@H](O)[C@H](N)[C@@H]2O)C[C@@H]2O[C@](O)(C[C@@H](O)C[C@@H](O)[C@H](O)CC[C@@H](O)C[C@@H](O)CC(=O)O[C@H]1C)C[C@H](O)[C@H]2C(=O)O [AMPHOTERICIN B]	16	12										
OC1(Cc2ccccc2)c2ccccc2C2=NCCN21 (stereo not given)	> 200	182	27.8									
OC1(Cc2ccccc2Cl)c2c(Cl)ccc(Cl)c2C2=NCCN21 (stereo not given)	82	41	4.16	19.7								
OC1(Cc2ccc(Cl)cc2)c2c(Cl)ccc(Cl)c2C2=NCCN21 (stereo not given)	68.7	33.8	2.62	26.2	13.3	Active	Dose-dependent effect	Active	Active	14.4		
OC1(Cc2ccc(Cl)cc2)c2ccccc2C2=NCCN21 (stereo not given)	145	80	2.1	69.1	11.8							
CSc1ccc(CC2(O)c3c(Cl)ccc(Cl)c3C3=NCCN32)cc1 (stereo not given)	84.4	77.4	6.65	12.7								
CSc1ccc(CC2(O)c3cc(Cl)c(Cl)cc3C3=NCCN32)cc1 (stereo not given)	31.1	8.48	1	31.1	2.1	Active	Dose-dependent effect	Active	Active	7.3	Active	Active
OC1(Cc2ccc(Cl)cc2)c2cc(Cl)c(Cl)cc2C2=NCCN21 (stereo not given)	31.9	8.91	2.95	10.8	6.9							

— ChEMBL document CHEMBL4359886, “Imidazo[2,1-a]isoindole scaffold as an uncharted structure active on Leishmania donovani” (Eur J Med Chem, 2019)
